# Results from different studies.
# Each line is one published result; the experiments were not run side by side.
Compound,test,test system,conditions,measurement,value
CCOC(=O)C1=C(CN2CCC[C@@H]2C(=O)Nc2ccc(B(O)O)cc2)NC(c2nccs2)=N[C@H]1c1ccc(F)cc1Br,,"CD-1 mouse, plasma","intravenous, 2 mg/kg",MRT(0-inf),0.57 h
OCc1nc2ccc(NCc3ccc(C(F)(F)F)cc3)cc2[nH]1,,"male BALB/c mouse, plasma","oral, 10 mg/kg",MRT(0-inf),1.9 h
O=c1c2c([nH]c3cc(OCc4ccc(OC(F)(F)F)cc4)ccc13)CCCC2,metabolic stability,"human, liver microsomes","1 µM, pH 7.4",half-life,0.627 h
NCc1cc2c(cc1F)C(=O)N(C1CCC(=O)NC1=O)C2 (stereo not drawn),,"male cynomolgus monkey, plasma","oral, 0.3 mg/kg",AUC(0-inf),5.5 ng·h/mL
COC1=CC(c2ccc[nH]2)=N/C1=C\c1cc(Cc2ccc(OC(F)(F)F)cc2)c(C)[nH]1.Cl,,"male CD-1 mouse, liver","oral, 40 mg/kg, single dose",MRT(0-t),34.8 h
Cc1nc2ccc(OCc3ccc(C(F)(F)F)cc3)cc2[nH]1,,"male BALB/c mouse, plasma","intravenous, 1 mg/kg",MRT(0-inf),1.54 h
COC1=CC(c2ccc[nH]2)=N/C1=C\c1[nH]c(Cc2ccc(OC(F)(F)F)cc2)cc1Cc1ccc(OC(F)(F)F)cc1,,"male CD-1 mouse, plasma","oral, 40 mg/kg, single dose",MRT(0-t),23.1 h
CC[C@H](C)[C@H](NC(=O)[C@@H]1CCCN1C(=O)CNC(=O)[C@H](Cc1ccccc1)NC(=O)[C@H](CC(N)=O)NC(=O)[C@H](CC(N)=O)NC(=O)[C@H](CO)NC(=O)[C@H](CO)NC(=O)[C@H](Cc1c[nH]cn1)NC(=O)[C@H](CCCNC(=N)N)NC(=O)[C@H](CC(C)C)NC(=O)[C@H](Cc1ccccc1)NC(=O)[C@H](CCC(=O)O)NC(=O)[C@H](C)NC(=O)[C@H](CC(C)C)NC(=O)[C@H](CCCNC(=N)N)NC(=O)[C@H](CCC(N)=O)NC(=O)[C@@H](NC(=O)[C@H](C)NC(=O)[C@@H]1CSSC[C@H](NC(=O)[C@H](CCCCN)NC(=O)CC[C@H](NC(=O)CCCCCCCCCCCCCCCCCCC(=O)O)C(=O)O)C(=O)N[C@@H](CC(N)=O)C(=O)N[C@@H]([C@@H](C)O)C(=O)N[C@@H](C)C(=O)N[C@@H]([C@@H](C)O)C(=O)N1)[C@@H](C)O)C(=O)N[C@@H](CC(C)C)C(=O)N1CCC[C@H]1C(=O)N1CCC[C@H]1C(=O)N[C@H](C(=O)N[C@@H](CC(N)=O)C(=O)N[C@H](C(=O)NCC(=O)N[C@@H](CO)C(=O)N[C@@H](CC(N)=O)C(=O)N[C@H](C(=O)N1CCC[C@H]1C(N)=O)[C@@H](C)O)C(C)C)[C@@H](C)O,,"cynomolgus monkey, plasma","subcutaneous, 20 nmol/kg, single dose",AUC(0-inf),39.3 µM·h
CCCCCCOc1ccc2c(=O)c3c([nH]c2c1)CCCC3,metabolic stability,"human, liver microsomes","1 µM, pH 7.4",half-life,0.25 h
